# Measurements as given in ChEMBL document CHEMBL1765072, “Inhibition of amyloidogenesis by nonsteroidal anti-inflammatory drugs and their hybrid nitrates” (J Med Chem, 2011).
# The source made the active and inactive calls. The calls are words filed in the database; no cut-off is given here.
# Assays:
# [1] = tested on: N2a; assay: Antiamyloidogenic activity in mouse N2A cells transfected with human APP Swedish mutant assessed as amyloid beta (1 to 42) level at 100 uM after 24 hrs by ELISA relative to control
# [2] = tested on: RAW264.7; assay: Antiinflammatory activity against mouse RAW264.7 cells assessed as LPS-induced nitrate production at 10 uM treated 30 mins before LPS challenge measured after 24 hrs by Griess reagent method relative to control
# [3] = tested on: N2a; assay: Antiamyloidogenic activity in mouse N2A cells transfected with human APP Swedish mutant assessed as amyloid beta (1 to 42) level at 1 uM after 24 hrs by ELISA relative to control
# [4] = tested on: RAW264.7; assay: Antiinflammatory activity against mouse RAW264.7 cells assessed as LPS-induced nitrate production at 100 uM treated 30 mins before LPS challenge measured after 24 hrs by Griess reagent method relative to control
# [5] = Cytotoxicity against mouse RAW264.7 cells assessed as cell viability at 100 uM after 24 hrs by MTT assay relative to control; assay type: cell-based; settings: read-out: Activity
# Summary of the method: (§1)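 RAW 264.7 cells given 0.5 mg/ml MTT in medium for 4 h, washed with PBS; formazan dissolved in DMSO, shaken 30 min, absorbance read at 570 nm against a 630 nm reference. Viability expressed relative to DMSO control.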
# [6] = Cytotoxicity against mouse RAW264.7 cells assessed as cell viability at 10 uM after 24 hrs by MTT assay relative to control; assay type: cell-based; settings: read-out: Activity
# Summary of the method: as §1
# [7] = Ratio of drug level in brain to plasma in C57BL/6 mouse at 10 mg/kg, ip after 120 mins; assay type: ADME, organism-based; parameters: dose 10 mg/kg, route intraperitoneal; settings: read-out: BPR
# Summary of the method: (§2)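 Male C57BL/6 mice (25 g) dosed i.p. with 10 mg/kg in DMSO/H₂O 1:1, sacrificed at 30 or 120 min. Brain extracted by methanol homogenization and plasma by acetonitrile, then C18 LC-MS/MS with MRM m/z 361→200 in positive mode. Quantified against a 4–500 ng/mL standard curve; N=4, mean and s.e.m.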
# [8] = Ratio of drug level in brain to plasma in C57BL/6 mouse at 10 mg/kg, ip after 30 mins; assay type: ADME, organism-based; parameters: dose 10 mg/kg, route intraperitoneal; settings: read-out: BPR
# Summary of the method: as §2
# [9] = tested on: N2a; assay: Antiamyloidogenic activity in mouse N2A cells transfected with human APP Swedish mutant assessed as increase of amyloid beta (1 to 42)/(1 to 40) ratio at 200 uM after 24 hrs by ELISA; assay type: functional, cell-based
# [10] = tested on: N2a; assay: Antiamyloidogenic activity in mouse N2A cells transfected with human APP Swedish mutant assessed as effect on amyloid beta (1 to 38) level at 200 uM after 24 hrs by ELISA; assay type: functional, cell-based
# [11] = tested on: N2a; assay: Antiamyloidogenic activity in mouse N2A cells transfected with human APP Swedish mutant assessed as increase of amyloid beta (1 to 42) level at 200 uM after 24 hrs by ELISA; assay type: functional, cell-based
# [12] = tested on: N2a; assay: Antiamyloidogenic activity in mouse N2A cells transfected with human APP Swedish mutant assessed as increase of amyloid beta (1 to 40) level at 200 uM after 24 hrs by ELISA; assay type: functional, cell-based
# [13] = tested on: N2a; assay: Antiamyloidogenic activity in mouse N2A cells transfected with human APP Swedish mutant assessed as effect on amyloid beta (1 to 37) level at 200 uM after 24 hrs by ELISA; assay type: functional, cell-based
# [14] = tested on: N2a; assay: Antiamyloidogenic activity in mouse N2A cells transfected with human APP Swedish mutant assessed as increase of amyloid beta (1 to 42) level at 200 uM after 24 hrs by ELISA relative to control; assay type: functional
# [15] = tested on: N2a; assay: Antiamyloidogenic activity in mouse N2A cells assessed as degradation of amyloid beta (1 to 40) level at 10 uM treated 24 hrs before amyloid beta (1 to 40) challenge measured after 8 hrs by MALDI/TOF analysis; assay type: functional, cell-based
# Summary of the method: (§3)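 Wild-type N2a cells in DMEM with 0.2 % FBS, drug-treated after PBS wash; conditioned media collected (18 h per methods, 24 h per text), NaN₃ added, centrifuged, then mixed with Aβ1–40 + Aβ1–42 and incubated 8 h at 37 °C. Cell-free media served as control. Aβ measured by 4G8/6E10 immunoprecipitation and MALDI-TOF, normalized to Aβ1–43 spike and to media control; mean and s.d.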
# [16] = tested on: N2a; assay: Antiamyloidogenic activity in mouse N2A cells assessed as reduction of amyloid beta (1 to 42)/(1 to 40) ratio at 10 uM treated 24 hrs before amyloid beta (1 to 42)/(1 to 40) challenge measured after 8 hrs by MALDI/TOF analysis; assay type: functional, cell-based
# Summary of the method: as §3
# [17] = tested on: N2a; assay: Antiamyloidogenic activity in mouse N2A cells assessed as degradation of amyloid beta (1 to 42) level at 10 uM treated 24 hrs before amyloid beta (1 to 42) challenge measured after 8 hrs by MALDI/TOF analysis; assay type: functional, cell-based
# Summary of the method: as §3
# [18] = tested on: N2a; assay: Antiamyloidogenic activity in mouse N2A cells transfected with human APP Swedish mutant assessed as increase of amyloid beta (1 to 40) level at 100 uM after 24 hrs by ELISA; assay type: functional, cell-based
# [19] = tested on: N2a; assay: Antiamyloidogenic activity in mouse N2A cells assessed as reduction of amyloid beta (1 to 42)/(1 to 40) ratio at 1 uM treated 24 hrs before amyloid beta (1 to 42)/(1 to 40) challenge measured after 8 hrs by MALDI/TOF analysis; assay type: functional, cell-based
# Summary of the method: as §3
# [20] = tested on: N2a; assay: Antiamyloidogenic activity in mouse N2A cells transfected with human APP Swedish mutant assessed as increase of amyloid beta (1 to 42)/(1 to 40) ratio at 100 uM after 24 hrs by ELISA; assay type: functional, cell-based
# [21] = tested on: N2a; assay: Antiamyloidogenic activity in mouse N2A cells assessed as degradation of amyloid beta (1 to 42) level at 1 uM treated 24 hrs before amyloid beta (1 to 42) challenge measured after 8 hrs by MALDI/TOF analysis; assay type: functional, cell-based
# Summary of the method: as §3
# [22] = tested on: N2a; assay: Antiamyloidogenic activity in mouse N2A cells transfected with human APP Swedish mutant assessed as increase of amyloid beta (1 to 42) level at 100 uM after 24 hrs by ELISA; assay type: functional, cell-based
# [23] = tested on: N2a; assay: Antiamyloidogenic activity in mouse N2A cells assessed as degradation of amyloid beta (1 to 40) level at 1 uM treated 24 hrs before amyloid beta (1 to 40) challenge measured after 8 hrs by MALDI/TOF analysis; assay type: functional, cell-based
# Summary of the method: as §3
smiles,measurement,setting,value
COc1ccc2c(c1)c(CC(=O)O)c(C)n2C(=O)c1ccc(Cl)cc1 [INDOMETHACIN],"level, % of control at 100 µM",[1],76.7%
same,"level, % of control at 10 µM",[2],70.9%
same,"level, % of control at 1 µM",[3],108%
same,"level, % of control at 100 µM",[4],39.8%
same,"viability at 24 h, 100 µM",[5],92%
same,"viability at 24 h, 10 µM",[6],98.7%
CC(C(=O)NCCCCO[N+](=O)[O-])c1ccc(-c2ccccc2)c(F)c1 (stereo not drawn),Kp at 2 h,[7],13
same,Kp at 0.5 h,[8],37
CC(C)OC(=O)C(C)(C)Oc1ccc(C(=O)c2ccc(Cl)cc2)cc1 [FENOFIBRATE],Activity,[9],Active
same,Activity,[10],Active
same,Activity,[11],Active
same,Activity,[12],Active
same,Activity,[13],Active
same,fold change (FC),[14],3
CSc1ccc(/C=C2/C=C(CC(=O)O)c3cc(F)ccc32)cc1,Activity,[15],Active
same,"level, % of control at 10 µM",[2],47.5%
same,Activity,[16],Active
same,"level, % of control at 1 µM",[3],80.8%
same,Activity,[17],Active
same,"viability at 24 h, 10 µM",[6],100%
CC(C(=O)OCCCCO[N+](=O)[O-])c1ccc(-c2ccccc2)c(F)c1 (stereo not drawn),Activity,[18],Active
same,Activity,[19],Active
same,Activity,[20],Active
same,Activity,[21],Active
same,"level, % of control at 100 µM",[4],49.8%
same,"viability at 24 h, 100 µM",[5],108%
same,Activity,[22],Active
same,Activity,[23],Active
